# M4 PAM: potentiates acetylcholine response at human M4 receptor | P08173 | CHO-K1 hM4/Gqi5, Fluo-8 calcium fluorescence, ACh EC20; 0% = ACh EC20, 100% = maximal ACh | activation, % at 3 µM | 0.4% of 360,000 active | AID 624126;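 active means activation above its plate's cutoff, the mean activation of sample wells plus 3 SD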
# CHRM5 agonist: CHRM5 agonism in calcium assay; P08912; CHO-K1 hM5 cells, Fluo-8 calcium fluorescence; 0% DMSO wells, 100% maximal acetylcholine response; activation, % at 3 µM; 0.19% of 360,000 active;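 active means activation above the run's mean over test compounds plus 3 SD, cut at about 23% in these data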;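 further: signal is peak over basal fluorescence ratio across the kinetic read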
# Target sequence (P08912 whole entry, looked up): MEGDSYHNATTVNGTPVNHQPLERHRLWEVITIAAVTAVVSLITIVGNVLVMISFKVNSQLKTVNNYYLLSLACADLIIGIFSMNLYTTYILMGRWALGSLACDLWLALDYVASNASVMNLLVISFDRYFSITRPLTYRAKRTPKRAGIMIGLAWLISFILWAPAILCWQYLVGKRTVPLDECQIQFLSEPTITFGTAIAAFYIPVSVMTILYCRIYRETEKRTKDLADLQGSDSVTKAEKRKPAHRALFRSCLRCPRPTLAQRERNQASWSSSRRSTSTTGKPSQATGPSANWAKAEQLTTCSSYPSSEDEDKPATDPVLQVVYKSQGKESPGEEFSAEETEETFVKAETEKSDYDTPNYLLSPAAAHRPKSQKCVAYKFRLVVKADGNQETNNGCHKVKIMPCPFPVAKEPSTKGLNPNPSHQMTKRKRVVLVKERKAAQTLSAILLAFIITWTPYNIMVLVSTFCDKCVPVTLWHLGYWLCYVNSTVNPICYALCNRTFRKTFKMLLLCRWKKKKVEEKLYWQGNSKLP
# M4 antag: antagonists of human muscarinic M4 receptor (CHRM4); P08173; CHO-hM4 cells, ACh EC80, Fluo-8 calcium fluorescence; inhibition, % at 3 µM; 0.73% of 360,000 active;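 active means inhibition above its plate's cutoff, the mean inhibition of sample wells plus 3 SD, cut at about 27% in these data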;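 further: 0% = acetylcholine EC80 with DMSO and 100% = DMSO without agonist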
# M5 antag: blocks acetylcholine activation of human M5 receptor | P08912 | CHO-hM5 cells, Fluo-8 calcium fluorescence, ACh EC80 | inhibition, % at 3 µM | 0.59% of 360,000 active | AID 624040;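 active means inhibition above a per-plate cutoff, the mean of that plate's test compounds plus 3 SD, cut at about 27% in these data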;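 further: 0% = acetylcholine EC80 with DMSO and 100% = DMSO without agonist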
# M5 PAM: CHRM5 positive allosteric modulation; P08912; CHO-K1 hM5, Fluo-8 calcium, ACh EC20 PAM; 0% = ACh EC20, 100% = ACh EC100; activation, % at 3 µM; 0.3% of 360,000 active; AID 624038;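 active means activation above the run cutoff, the mean activation of all test compounds plus 3 SD, cut at about 18% in these data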
#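 Measured by: Fluo-8 calcium fluorescence; material: human M5 receptor in CHO-K1 cells; schedule: Post-acetylcholine fluorescence recording 140 s; benchmarks: low control EC20 acetylcholine (0%), high control EC100 acetylcholine (100%); read-out: Max/basal fluorescence ratio as % of EC20–EC100 ACh window; compound: single dose, 3 µM nominal final test concentration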
# M4 ag: CHRM4 agonism in calcium assay; P08173; activation, % at 3 µM; CHO-K1 hM4/Gqi5, Fluo-8 calcium fluorescence; vehicle 0%, full acetylcholine response 100%; 0.14% of 360,000 active;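 active means activation above the run mean over all test wells plus 3 SD, cut at about 32% in these data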;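 further: peak over basal fluorescence ratio per well then scaled between controls; 0% = DMSO wells and 100% = acetylcholine at EC100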
# The depositor's hits bear a star; ! = a repeat was not active. This is a sample that favours compounds with a hit; in the whole collection about 1.8% have one here.
SMILES,M4 PAM,CHRM5 agonist,M4 antag,M5 antag,M5 PAM,M4 ag
O=C(NCc1ccccc1)NC12CC3CC(CC(C3)C1)C2,-3.0,-0.2,-17.4,-11.3,19.7*,-1.0
COC(=O)CS(=O)(=O)c1nnc([C@H](Cc2ccccc2)NC(=O)OC(C)(C)C)o1,-6.5,5.4,76.6*,4.3,8.4,4.4
COc1ccc(C)cc1NC(=O)CCN1CC(C)OC(C)C1 (centres undefined),20.4*,-0.7,-7.2,0.1,12.2,2.4
CC(C)n1c(/N=C/c2ccccc2O)nc2ccccc21,0.4,-0.3,-8.0,-8.6,20.7*,0.8
COc1cccc2[nH]c(C(=O)NCc3ccccc3)cc12,-2.0,-1.1,0.1,11.4,-6.3,0.7
CN1C(=O)c2ccccc2Sc2ccc(NC(=O)NC3CC3)cc21,8.8,2.7,-18.7,16.5,37.9*,2.9
CCOC(=O)/C=c1\s/c(=C(\C#N)C(=O)NC)n(-c2ccccc2)c1=O,17.5,-2.1,1.7,-12.3,22.8*,1.3
CN(CCO)c1cccc2c1S(=O)(=O)N[C@@H](Cc1ccccc1)CO2,12.8,4.0,-12.1,-5.5,-0.3,4.5
O=C(CCl)N1c2ccccc2Oc2ccc3ccccc3c21,-12.4,37.5*,31.9*,23.0,-9.9,47.5*
COC(=O)c1cc2c(ccn2-c2ccc(F)cc2)n1Cc1ccc(OC(C)=O)cc1,29.2,7.4,-9.3,1.2,6.4,1.0
Cc1cc(C)n(CCCNC(=O)c2ccc3c(c2)NC(=O)CS3)n1,5.8,-12.4,-4.3,2.3,25.0*,0.7
c1ccc2c(c1)ncn2CCN1CCCCC1,0.5,-6.1,-11.4,-11.0,19.7*,0.3
CCc1ccc(-c2cc(C)no2)cc1S(=O)(=O)NCCc1ccc(OC)c(OC)c1,-2.3,-2.7,-14.8,5.5,-1.5,11.7
CCCCCCCCCn1ccc(=N)cc1,-13.4,-17.2,30.3*,9.2,-12.6,0.0
CCN(CC)c1ccc2cc(-c3nc4ccccc4n3C)c(=O)oc2c1,0.9,7.6,7.0,5.4,-5.3,20.3
CCN(CC)c1ccc(/C=C(\C#N)C(N)=O)cc1,-2.8,-4.0,-4.7,0.4,1.3,2.0
Cc1cccc(-n2ncc3c2CCCC3NC(=O)CCN2CCCO2)c1C (centres undefined),6.9,-1.4,-2.0,-2.1,-0.8,4.1
COc1ccc2nc(-c3ccccc3)[nH]c(=O)c2c1,5.5,1.3,1.0,8.0,3.6,0.4
COc1ccc(NC(=O)C(c2ccc(C#N)cc2)n2c(=O)c(-c3cc4ccccc4[nH]3)nc3ccccc32)cc1 (centres undefined),3.5,1.4,1.2,7.1,-5.0,2.4
CCc1cc(=O)oc2cc(C)cc(OCC(=O)NCc3ccncc3)c12,-3.5,-4.2,7.3,14.1,-3.2,1.9
COc1cc(OC)cc(C(=O)Nc2ccccc2C(=O)NCc2cccnc2)c1,-11.3,-2.5,-1.1,28.2*,-7.6,13.8
COc1ccc(-n2nnc3c(=O)n(CC(=O)N4CCCc5ccccc54)cnc32)cc1,-1.7,0.0,1.1,2.2,-2.8,0.1
NS(=O)(=O)c1ccc(CNC(=O)c2cc(-c3cccs3)nc3ccccc23)cc1,-20.4,-1.0,30.0*,16.2,-16.4,16.1
CC(C)c1ccc(C(=O)N2CCCCC2c2cc(C(=O)Nc3ccncc3)no2)cc1 (centres undefined),-6.8,4.2,-6.4,13.2,-9.7,14.3
CCOC(=O)c1c(N/C=C(\C#N)c2nc(-c3ccc(OC(C)=O)cc3)cs2)sc2c1CCC2,15.0,4.2,2.8,-12.2,22.6*,1.2
SMILES,M4 PAM,CHRM5 agonist,M4 antag,M5 antag,M5 PAM,M4 ag
COC(=O)c1sccc1S(=O)(=O)Nc1ccc(C(O)(C(F)(F)F)C(F)(F)F)cc1,-16.7,69.2*,62.8*,26.6,-19.7,133.0*
COc1ccc(C(=O)N(C)C2CCCc3ccccc32)cc1OC1CCN(C(C)C)CC1 (centres undefined),-10.0,-7.7,15.1,16.9,-5.0,0.3
CCc1ccc(OCCCCN(C)Cc2ccccc2)cc1,-15.7,-15.1,29.6*,17.9,-5.8,1.1
CCN(CC)C(=O)C1CCCN(C(=O)c2cc(COc3ccc4ncccc4c3)on2)C1 (centres undefined),-10.3,2.8,-11.6,8.4,-15.7,18.1
O=C(C1CCN(Cc2ccc(Cl)cc2)CC1)N1CCN(C(c2ccccc2)c2ccccc2)CC1,-18.1,-8.2,73.9*,43.7*,-19.1,-0.3
Cc1ccccc1NC(=O)CSc1nnnn1C,5.4,-2.3,-4.0,1.1,0.9,0.1
CC1(C(=O)NCc2cccc(Cl)c2)Cc2c(-c3cccc(C(N)=O)c3)ccnc2O1 (centres undefined),4.5,-0.9,-3.7,-2.9,3.3,3.5
C=CC[N+]1(CC#CCOC(c2ccccc2)c2ccccc2)CCOCC1,-11.4,-7.3,9.7,0.7,0.1,-0.1
Cc1cc(C)cc(-n2c(=O)c3sccc3n(CC(=O)NCc3ccco3)c2=O)c1,27.8,-0.6,23.3,5.9,22.1*,-0.1
O=C(Nc1ccc(Oc2ccccc2)cc1)c1ccc2sc([C@H]3C[C@H](O)[C@@H](CO)O3)nc2c1,-1.7,4.1,28.2*,7.6,-2.6,9.3
Cc1cc(Oc2cccc3c2S(=O)(=O)N(C2CCCC2)CC(COCc2ccccc2)O3)cc(C)c1C (centres undefined),1.5,1.5,-4.8,-9.0,-3.0,0.7
O=C(Cn1[nH]c(=O)c2ccccc2c1=O)NCCN1C(=O)S/C(=C\c2ccccc2)C1=O,11.1,5.6,-6.8,3.4,5.6,6.2
CCOc1ccc(CCNC(=O)CCc2nnc3ccc(N4CCCCC4)nn23)cc1OCC,-10.2,-4.5,31.6*,6.3,-9.1,-0.2
Cc1cc(NC(=O)Nc2ccccc2F)ccc1Br,-15.7,0.2,12.6,36.8*,-17.7,13.0
COc1ccc(-n2nc([N+](=O)[O-])c(=NC3CCN(Cc4ccccc4)CC3)n2O)cc1,-17.8,-8.5,27.9*,1.1,-3.0,0.1
CC(C)NC(=O)c1onc(CSc2ccc(F)cc2)c1C(=O)NC(C)C,1.0,-4.8,1.4,5.5,6.2,0.5
Cc1ccc(NC2=C/C(=N/S(=O)(=O)c3cccs3)c3ccccc3C2=O)cc1C,1.9,0.6,-9.2,3.6,-3.2,1.1
CS(=O)(=O)Nc1ccccc1C(=O)NCc1ccccc1Cl,4.4,-4.1,-1.7,5.9,8.5,1.5
O=C(Nc1cc(S(=O)(=O)N2CCOCC2)ccc1N1CCCC1)c1cccnc1Cl,11.0,1.9,27.7*,-0.1,2.5,0.5
CCCCN1C(=O)/C(=C/C=C2/CC(C)(C)CN2C)SC1=S,-10.8,46.8*,24.7,36.1*,-14.7,34.2*
COCC1CCCCN1C(=O)c1cc(COc2ccc3ncccc3c2)on1 (centres undefined),-12.4,7.4,33.7*,39.0*,-14.3,32.4*
